Data from ChEMBL document CHEMBL1275434, “In vitro evaluation of CBR-2092, a novel rifamycin-quinolone hybrid antibiotic: studies of the mode of action in Staphylococcus aureus” (Antimicrob Agents Chemother, 2008).
In brackets after ≈: the same amount, converted by molar mass. Activity calls are given as the source filed them. No cut-off for these calls is given here.

How the values were obtained:
Staphylococcus aureus [1] = assay: Antimicrobial activity against Staphylococcus aureus CB1884; format: functional
Staphylococcus aureus [2] = assay: Antimicrobial activity against Staphylococcus aureus CB1887 harboring rpoB R484H, L520 deficient gyrA, […], R236 duplicated parC and parC H103Y mutant genes selected after ABT-719 exposure for 20 days; format: functional; conditions: CB1887, 480 h
Staphylococcus aureus [3] = assay: Antimicrobial activity against Staphylococcus aureus CB370 harboring rpoB H481Y mutant gene; format: functional
Staphylococcus aureus [4] = assay: Antimicrobial activity against Staphylococcus aureus CB1952 harboring rpoB S486L, gyrA […], gyrA E88Q, gyrA G532S, parC S80F, parC E84L mutant genes selected after CBR-2092 exposure for 21 days; format: functional; conditions: CB1952, 504 h
Staphylococcus aureus [5] = assay: Antimicrobial activity against Staphylococcus aureus CB1953 harboring rpoB H481Y, gyrA S84L, gyrA V598I, parC S80F, parC R570H mutant genes selected after CBR-2092 exposure for 7 days; format: functional; conditions: CB1953, 168 h
Staphylococcus aureus [6] = assay: Antimicrobial activity against Staphylococcus aureus CB1954 harboring rpoB H481Y, gyrA S84L, K809 deficient gyrA, parC S80F, parC A523D mutant genes selected after CBR-2092 exposure for 7 days; format: functional; conditions: CB1954, 168 h
Outline: (§1)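 CLSI broth microdilution MIC in cation-adjusted Mueller-Hinton (MHII) broth supplemented with 0.002% (vol/vol) polysorbate 80, included to limit compound loss to plastic surfaces.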

Staphylococcus aureus [7] = assay: Activity at Staphylococcus aureus wild-type DNA topoisomerase 4 subunit ParC
Outline: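 Recombinant S. aureus topoisomerase IV (wild-type ParC with ParE; specific activity 25 to 30 U per μg). Stopped with SDS/proteinase K. Linear DNA quantified on gel; CC50 is the mean of two or more assays.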

Staphylococcus aureus [8] = assay: Activity at Staphylococcus aureus DNA topoisomerase 4 subunit ParC S80F mutant
Staphylococcus aureus [9] = assay: Activity at Staphylococcus aureus wild-type GyrA
Outline: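 Recombinant S. aureus gyrase (wild-type GyrA with His-tagged GyrB; 250 U per μg). SDS/proteinase K stop. Gel quantitation of linear cleavage product gave CC50, the mean of two or more assays.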

[10] = tested on: DNA gyrase subunit A (Staphylococcus aureus), P20831 [S84L]; assay: Activity at Staphylococcus aureus wild-type GyrA S84L mutant
Staphylococcus aureus [11] = assay: Antimicrobial activity against Staphylococcus aureus CB190 by broth microdilution method; format: functional
Staphylococcus aureus [12] = assay: Antimicrobial activity against Staphylococcus aureus CB811 harboring quinolone-resistant gyrA S84L mutant gene by broth microdilution method; format: functional; outline: as §1
Staphylococcus aureus [13] = assay: Antimicrobial activity against Staphylococcus aureus CB808 harboring quinolone-resistant parC S80F mutant gene by broth microdilution method; format: functional; outline: as §1
Staphylococcus aureus [14] = assay: Antimicrobial activity against Staphylococcus aureus CB370 harboring rifampin-resistant rpoB H481Y mutant gene by broth microdilution method; format: functional; outline: as §1
Staphylococcus aureus [15] = assay: Antimicrobial activity against Staphylococcus aureus CB812 harboring rpo B H481Y and gyrA S84L mutant genes by broth microdilution method; format: functional; outline: as §1
Staphylococcus aureus [16] = assay: Inhibition of DNA synthesis in Staphylococcus aureus CB190 assessed as decrease in [methyl-3H]thymidine incorporation at 2 ug/ml; format: functional, organism-based
Staphylococcus aureus [17] = assay: Inhibition of RNA synthesis in Staphylococcus aureus CB190 assessed as decrease in [5,6-3H]uridine incorporation at 2 ug/ml; format: functional, organism-based
Staphylococcus aureus [18] = assay: Inhibition of protein synthesis in Staphylococcus aureus CB190 assessed as decrease in L-[3,4,5-3H]leucine incorporation at 2 ug/ml; format: functional, organism-based
Staphylococcus aureus [19] = assay: Inhibition of cell wall synthesis in Staphylococcus aureus CB190 assessed as decrease in [2,3-3H]D-alanine incorporation at 2 ug/ml; format: functional, organism-based
Staphylococcus aureus [20] = assay: Inhibition of DNA synthesis in rifamycin-resistant Staphylococcus aureus CB370 harboring rpoB H481Y mutant gene assessed as decrease in [methyl-3H]thymidine incorporation at 2 ug/ml; format: functional, organism-based
Outline: (§2)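 Macromolecular synthesis time course in S. aureus, measuring incorporation of [methyl-3H]thymidine (DNA), [5,6-3H]uridine (RNA) or [2,3-3H]D-alanine (cell wall). At each time point, incorporation is expressed as percent of the DMSO-treated control culture. Incorporation at time zero is set to 100%.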

Staphylococcus aureus [21] = assay: Inhibition of DNA synthesis in quinolone-resistant Staphylococcus aureus CB814 harboring gyrA S84L and parC S80F mutant genes assessed as [methyl-3H]thymidine incorporation at 2 ug/ml; format: functional, organism-based; outline: as §2
Staphylococcus aureus [22] = assay: Inhibition of RNA synthesis in quinolone-resistant Staphylococcus aureus CB814 harboring gyrA S84L and parC S80F mutant genes assessed as [5,6-3H]uridine incorporation at 2 ug/ml; format: functional, organism-based; outline: as §2
Staphylococcus aureus [23] = assay: Inhibition of protein synthesis in quinolone-resistant Staphylococcus aureus CB814 harboring gyrA S84L and parC S80F mutant genes assessed as L-[3,4,5-3H]leucine incorporation at 2 ug/ml; format: functional, organism-based
Outline: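 Time-course radiolabel incorporation in S. aureus cultures with test agent. Precursors: [methyl-3H]thymidine (DNA), [5,6-3H]uridine (RNA), L-[3,4,5-3H]leucine (protein), [2,3-3H]D-alanine (cell wall). At each time point, incorporation with agent is expressed relative to the DMSO-treated control culture as percent incorporation. Time-zero incorporation is set to 100%.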

Staphylococcus aureus [24] = assay: Inhibition of cell wall synthesis in quinolone-resistant Staphylococcus aureus CB814 harboring gyrA S84L and parC S80F mutant genes assessed as [2,3-3H]D-alanine incorporation at 2 ug/ml; format: functional, organism-based; outline: as §2
Staphylococcus aureus [25] = assay: Antimicrobial activity against rifampin-sensitive Staphylococcus aureus CB190 by broth microdilution method; format: functional; outline: as §1
Staphylococcus aureus [26] = assay: Antimicrobial activity against rifampin-sensitive Staphylococcus aureus CB190 harboring rpoB H481Y mutant gene by broth microdilution method; format: functional; outline: as §1
Staphylococcus aureus [27] = assay: Antimicrobial activity against rifampin-sensitive Staphylococcus aureus CB190 harboring rpoB Q468L mutant gene by broth microdilution method; format: functional; outline: as §1
Staphylococcus aureus [28] = assay: Antimicrobial activity against rifampin-sensitive Staphylococcus aureus CB190 harboring rpoB Q468K mutant gene by broth microdilution method; format: functional; outline: as §1
Staphylococcus aureus [29] = assay: Antimicrobial activity against rifampin-sensitive Staphylococcus aureus CB190 harboring rpo BH481D mutant gene by broth microdilution method; format: functional; outline: as §1
Staphylococcus aureus [30] = assay: Antimicrobial activity against rifampin-sensitive Staphylococcus aureus CB190 harboring rpoB H472 mutant gene by broth microdilution method; format: functional; outline: as §1
Staphylococcus aureus [31] = assay: Antimicrobial activity against rifampin-sensitive Staphylococcus aureus CB190 harboring rpoB D471Y mutant gene by broth microdilution method; format: functional; outline: as §1
Staphylococcus aureus [32] = assay: Antimicrobial activity against rifampin-sensitive Staphylococcus aureus CB190 harboring rpoB E473 mutant gene by broth microdilution method; format: functional; outline: as §1
Staphylococcus aureus [33] = assay: Antimicrobial activity against rifampin-sensitive Staphylococcus aureus CB190 harboring rpoB H481N mutant gene by broth microdilution method; format: functional; outline: as §1
Staphylococcus aureus [34] = assay: Antimicrobial activity against rifampin-sensitive Staphylococcus aureus CB190 harboring rpoB N474K mutant gene by broth microdilution method; format: functional; outline: as §1
Staphylococcus aureus [35] = assay: Antimicrobial activity against rifampin-sensitive Staphylococcus aureus CB190 harboring rpoB A477V mutant gene by broth microdilution method; format: functional; outline: as §1
Staphylococcus aureus [36] = assay: Antimicrobial activity against rifampin-sensitive Staphylococcus aureus CB190 harboring rpoB D471G mutant gene by broth microdilution method; format: functional; outline: as §1
Staphylococcus aureus [37] = assay: Antimicrobial activity against Staphylococcus aureus CB809 harboring rpoB H481Y and parC S80F mutant genes by broth microdilution method
Staphylococcus aureus [38] = assay: Antimicrobial activity against Staphylococcus aureus CB1947 harboring rpoB H481Y, gyrA S84L, E697 deficient gyrA, parC G167V mutant genes selected after CBR-2092 exposure for 20 days; conditions: CB1947, 480 h
Staphylococcus aureus [39] = assay: Antimicrobial activity against Staphylococcus aureus CB814 harboring fluoroquinolone-resistant gyrA S84L and parC S80F mutant genes by broth microdilution method; format: functional; outline: as §1
Staphylococcus aureus [40] = assay: Antimicrobial activity against Staphylococcus aureus CB815 harboring rpoB H481Y, gyrA S84L and parC S80F mutant genes by broth microdilution method
Staphylococcus aureus [41] = assay: Antimicrobial activity against Staphylococcus aureus CB814 harboring […] and parC S80F mutant genes; format: functional
Staphylococcus aureus [42] = assay: Antimicrobial activity against Staphylococcus aureus CB815 harboring rpoB H481Y, gyrA […] and parC S80F mutant genes; format: functional

O=C(O)c1cn(C2CC2)c2cc(N3CCNCC3)c(F)cc2c1=O [CIPROFLOXACIN]
MIC (Staphylococcus aureus [1]): 8 µg/mL (≈ 24.1 µM)
MIC (Staphylococcus aureus [2]): 64 µg/mL (≈ 193 µM)
MIC (Staphylococcus aureus [3]): 0.25 µg/mL (≈ 0.754 µM)
MIC (Staphylococcus aureus [4]): 64 µg/mL (≈ 193 µM)
MIC (Staphylococcus aureus [5]): 64 µg/mL (≈ 193 µM)
MIC (Staphylococcus aureus [6]): 64 µg/mL (≈ 193 µM)
CC50 (Staphylococcus aureus [7]): 0.4 µM
CC50 (Staphylococcus aureus [8]): 31 µM
CC50 (Staphylococcus aureus [9]): 4.6 µM
CC50 [10]: > 150 µM
MIC (Staphylococcus aureus [11]): 0.25 µg/mL (≈ 0.754 µM)
MIC (Staphylococcus aureus [12]): 0.25 µg/mL (≈ 0.754 µM)
MIC (Staphylococcus aureus [13]): 2 µg/mL (≈ 6.04 µM)
MIC (Staphylococcus aureus [14]): 0.25 µg/mL (≈ 0.754 µM)
MIC (Staphylococcus aureus [15]): 0.25 µg/mL (≈ 0.754 µM)
Activity (Staphylococcus aureus [16]): Active
Activity (Staphylococcus aureus [17]): Active
Activity (Staphylococcus aureus [18]): Active
Activity (Staphylococcus aureus [19]): Active
Activity (Staphylococcus aureus [20]): Active
Activity (Staphylococcus aureus [21]): inactive
Activity (Staphylococcus aureus [22]): inactive
Activity (Staphylococcus aureus [23]): inactive
Activity (Staphylococcus aureus [24]): inactive
MIC (Staphylococcus aureus [25]): 0.25 µg/mL (≈ 0.754 µM)
MIC (Staphylococcus aureus [26]): 0.25 µg/mL (≈ 0.754 µM)
MIC (Staphylococcus aureus [27]): 0.25 µg/mL (≈ 0.754 µM)
MIC (Staphylococcus aureus [28]): 0.25 µg/mL (≈ 0.754 µM)
MIC (Staphylococcus aureus [29]): 0.25 µg/mL (≈ 0.754 µM)
MIC (Staphylococcus aureus [30]): 0.25 µg/mL (≈ 0.754 µM)
MIC (Staphylococcus aureus [31]): 0.5 µg/mL (≈ 1.51 µM)
MIC (Staphylococcus aureus [32]): 0.25 µg/mL (≈ 0.754 µM)
MIC (Staphylococcus aureus [33]): 0.25 µg/mL (≈ 0.754 µM)
MIC (Staphylococcus aureus [34]): 0.25 µg/mL (≈ 0.754 µM)
MIC (Staphylococcus aureus [35]): 0.25 µg/mL (≈ 0.754 µM)
MIC (Staphylococcus aureus [36]): 0.25 µg/mL (≈ 0.754 µM)
MIC (Staphylococcus aureus [37]): 2 µg/mL (≈ 6.04 µM)
MIC (Staphylococcus aureus [38]): 2 µg/mL (≈ 6.04 µM)

COc1c(N2CCNC(C)C2)c(F)cc2c(=O)c(C(=O)O)cn(C3CC3)c12 (stereo not drawn) [GATIFLOXACIN]
CC50 (Staphylococcus aureus [7]): 0.22 µM
CC50 (Staphylococcus aureus [8]): 13 µM
CC50 (Staphylococcus aureus [9]): 0.7 µM
CC50 [10]: 18 µM
MIC (Staphylococcus aureus [11]): 0.06 µg/mL (≈ 0.16 µM)
MIC (Staphylococcus aureus [12]): 0.12 µg/mL (≈ 0.32 µM)
MIC (Staphylococcus aureus [13]): 0.25 µg/mL (≈ 0.666 µM)
MIC (Staphylococcus aureus [39]): 8 µg/mL (≈ 21.3 µM)
MIC (Staphylococcus aureus [14]): 0.06 µg/mL (≈ 0.16 µM)
MIC (Staphylococcus aureus [15]): 0.12 µg/mL (≈ 0.32 µM)
MIC (Staphylococcus aureus [37]): 0.25 µg/mL (≈ 0.666 µM)
MIC (Staphylococcus aureus [40]): 8 µg/mL (≈ 21.3 µM)

CCBr [BROMOETHANE]
MIC (Staphylococcus aureus [1]): 2 µg/mL (≈ 18.4 µM)
MIC (Staphylococcus aureus [3]): 4 µg/mL (≈ 36.7 µM)
MIC (Staphylococcus aureus [41]): 4 µg/mL (≈ 36.7 µM)
MIC (Staphylococcus aureus [4]): 4 µg/mL (≈ 36.7 µM)
MIC (Staphylococcus aureus [42]): 4 µg/mL (≈ 36.7 µM)
MIC (Staphylococcus aureus [5]): 4 µg/mL (≈ 36.7 µM)
MIC (Staphylococcus aureus [6]): 4 µg/mL (≈ 36.7 µM)
MIC (Staphylococcus aureus [38]): 4 µg/mL (≈ 36.7 µM)
